Assay results as given in ChEMBL document CHEMBL1221207, “Expanding the promiscuity of a natural-product glycosyltransferase by directed evolution” (Nat Chem Biol, 2007).
Numbering of substitutions follows the chain as printed.

How the values were obtained:
[1] = target: T1, Oleandomycin glycosyltransferase (Streptomyces antibioticus) (UniProt Q53685); assay: Activity of Streptomyces antibioticus OleD […] mutant assessed as as rate of glucoside formation measured as nanomoles of product formed per minute per mg of enzyme
T1 sequence (whole entry): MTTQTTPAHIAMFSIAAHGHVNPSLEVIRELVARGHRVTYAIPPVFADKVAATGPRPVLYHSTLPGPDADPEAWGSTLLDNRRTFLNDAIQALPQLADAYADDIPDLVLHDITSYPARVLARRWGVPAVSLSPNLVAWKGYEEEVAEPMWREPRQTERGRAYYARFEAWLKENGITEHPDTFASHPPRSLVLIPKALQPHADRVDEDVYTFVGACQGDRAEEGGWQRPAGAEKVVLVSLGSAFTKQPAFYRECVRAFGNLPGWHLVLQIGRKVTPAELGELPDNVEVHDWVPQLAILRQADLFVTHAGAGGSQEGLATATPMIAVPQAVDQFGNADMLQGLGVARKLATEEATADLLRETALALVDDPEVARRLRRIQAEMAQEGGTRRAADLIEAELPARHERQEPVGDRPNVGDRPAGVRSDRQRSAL

[2] = target: T1, Oleandomycin glycosyltransferase (Streptomyces antibioticus); assay: Activity of Streptomyces antibioticus wild-type OleD assessed as conversion rate of compound to produce glucoside 3 using NDP sugar UDP-6-deoxy-glucose after 3 hrs by HPLC
Outline: (§1)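 End-point donor-specificity assay with purified OleD enzyme. Percentage conversion was read after 3 h. Quenched reactions were run by reverse-phase C18 HPLC with a 10–90% CH3CN gradient in 0.1% formic acid/H2O over 20 min at 1 ml min–1, with detection at 254 nm. Products were identified by LC-MS, by comparison to standards where available, and by fluorescence.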

[3] = test system: T2, Oleandomycin glycosyltransferase (Streptomyces antibioticus), Q53685 [P67T,S132F,A242V]; assay: Activity of Streptomyces antibioticus OleD P67T/S132F/A242V mutant assessed as conversion rate of compound to produce glucoside 3 using NDP sugar UDP-6-deoxy-glucose after 3 hrs by HPLC; outline: as §1
T2 sequence (whole entry): T1 sequence (whole entry) with P67T, S132F, A242V

[4] = test system: T2, Oleandomycin glycosyltransferase (Streptomyces antibioticus), Q53685 [P67T,S132F,A242V]; assay: Activity of Streptomyces antibioticus OleD P67T/S132F/A242V mutant assessed as conversion rate of compound to produce glucoside 3 using NDP sugar donor UDP-6-thio-glucose after 3 hrs by HPLC; outline: as §1
[5] = test system: T2, Oleandomycin glycosyltransferase (Streptomyces antibioticus), Q53685 [P67T,S132F,A242V]; assay: Activity of Streptomyces antibioticus OleD P67T/S132F/A242V mutant assessed as conversion rate of compound to produce glucoside 3 using NDP sugar donor UDP-3-amino-6-deoxy-glucose after 3 hrs by HPLC; outline: as §1
[6] = test system: T3, Oleandomycin glycosyltransferase (Streptomyces antibioticus), Q53685 [P67T]; assay: Activity of Streptomyces antibioticus OleD P67T mutant assessed as conversion rate of compound to produce glucoside 3 using NDP sugar donor UDP-glucose after 3 hrs by HPLC; outline: as §1
T3 sequence (whole entry): T1 sequence (whole entry) with P67T

[7] = test system: T3, Oleandomycin glycosyltransferase (Streptomyces antibioticus), Q53685 [P67T]; assay: Activity of Streptomyces antibioticus OleD P67T mutant assessed as conversion rate of compound to produce glucoside 3 using NDP sugar donor UDP-6-deoxy-glucose after 3 hrs by HPLC; outline: as §1
[8] = test system: T3, Oleandomycin glycosyltransferase (Streptomyces antibioticus), Q53685 [P67T]; assay: Activity of Streptomyces antibioticus OleD P67T mutant assessed as conversion rate of compound to produce glucoside 3 using NDP sugar donor UDP-xylose after 3 hrs by HPLC; outline: as §1
[9] = test system: T4, Oleandomycin glycosyltransferase (Streptomyces antibioticus), Q53685 [S132F]; assay: Activity of Streptomyces antibioticus OleD S132F mutant assessed as conversion rate of compound to produce glucoside 3 using NDP sugar donor UDP-xylose after 3 hrs by HPLC; outline: as §1
T4 sequence (whole entry): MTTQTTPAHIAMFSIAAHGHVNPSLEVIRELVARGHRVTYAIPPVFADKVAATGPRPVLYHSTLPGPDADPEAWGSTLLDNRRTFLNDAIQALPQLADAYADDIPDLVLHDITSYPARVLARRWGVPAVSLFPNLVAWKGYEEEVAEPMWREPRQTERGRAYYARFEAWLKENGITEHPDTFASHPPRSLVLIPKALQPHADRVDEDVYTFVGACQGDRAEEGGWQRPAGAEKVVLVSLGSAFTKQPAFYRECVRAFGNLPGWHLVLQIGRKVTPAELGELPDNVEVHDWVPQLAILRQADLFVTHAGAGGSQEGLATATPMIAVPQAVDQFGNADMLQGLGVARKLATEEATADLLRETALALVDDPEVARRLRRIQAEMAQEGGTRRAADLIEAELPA

Structure (SMILES): Cc1cc(=O)oc2cc(O)ccc12
- Activity [1]: 6.3 nmol/min
- Activity [2]: 6%
- Activity [3]: 85%
- Activity [4]: 47%
- Activity [5]: 4%
- Activity [6]: 51%
- Activity [7]: 11%
- Activity [8]: 2%
- Activity [9]: 1.5%
